Measurements taken from ChEMBL document CHEMBL3525906, “A comprehensive assessment of repaglinide metabolic pathways: impact of choice of in vitro system and relative enzyme contribution to in vitro clearance” (Drug Metab Dispos, 2012).

Columns and labels:
Liver microsome [1] = test: Drug metabolism in human liver microsomes assessed as 3'-hydroxy repaglinide formation measured per mg of protein at 0.5 to 150 uM by LC-MS/MS method; assay type: ADME
[2] = Drug metabolism in human hepatic S9 fraction assessed as 3'-hydroxy repaglinide formation measured per mg of protein at 0.5 to 150 uM by LC-MS/MS method; assay type: ADME, Liver; settings: s9, 150 µM
[3] = Drug metabolism in human hepatocytes assessed as 3'-hydroxy repaglinide formation by LC-MS/MS method; assay type: ADME, cell-based, Hepatocyte
Cytochrome P450 3A5 [4] = target: T1, Cytochrome P450 3A5 (Homo sapiens, UniProt P20815); test: Activity of human recombinant CYP3A5 expressed in insect cells assessed as enzyme-mediated 3'-hydroxy repaglinide formation by LC-MS/MS method; assay type: ADME
In short: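 Recombinant P450 (CYP2C8 50, CYP3A4 30, CYP3A5 100; units not given) incubated 10 min at 37°C with repaglinide (8 concentrations, 0.5–150 μM) in 0.1 M phosphate pH 7.4, 10 mM MgCl2, NADPH-regenerating system (1 mM NADP+, isocitrate/isocitrate dehydrogenase). Quenched with ice-cold methanol plus indomethacin internal standard. M1, M2, M4 quantified by LC-MS/MS against authentic standards. Michaelis-Menten fit; mean ± SD, n=3.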

Liver microsome [5] = test: Unbound intrinsic clearance in human liver microsomes assessed as 3'-hydroxy repaglinide formation measured per mg of protein at 0.5 to 150 uM by LC-MS/MS method; assay type: ADME
In short: (§1)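 Pooled HLM, 0.3 mg/ml, in 0.1 M phosphate pH 7.4 with 10 mM MgCl2 and NADPH regenerating system. Repaglinide at 8 levels, 0.5-150 μM; 37°C, 10 min. Metabolites by LC-MS/MS against authentic standards; fu_inc 0.85. Duplicates on three occasions.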

Cytochrome P450 3A5 [6] = target: T1, Cytochrome P450 3A5; test: Unbound intrinsic clearance in human recombinant CYP3A5 expressed in insect cells assessed as enzyme-mediated 3'-hydroxy repaglinide formation per nanomole of protein at 0.5 to 150 uM by LC-MS/MS method; assay type: ADME
Hepatocyte [7] = test: Drug metabolism in human hepatocytes assessed as glucuronide formation measured per 10^6 cells at 0.5 to 150 uM by LC-MS/MS method; assay type: ADME, cell-based
[8] = Drug metabolism in human hepatic S9 fraction assessed as 2-despiperidyl-2-amino repaglinide formation measured per mg of protein at 0.5 to 150 uM by LC-MS/MS method; assay type: ADME, Liver; settings: s9, 150 µM
[9] = Fraction metabolism via UGT in human hepatocytes; assay type: ADME, cell-based, Hepatocyte
Cytochrome P450 3A4 [10] = target: T2, Cytochrome P450 3A4 (Homo sapiens, UniProt P08684); test: Fraction metabolism via CYP3A4 in human hepatic S9 fraction; assay type: ADME, Liver
Cytochrome P450 2C8 = target: T3, Cytochrome P450 2C8 (Homo sapiens, UniProt P10632); test: Fraction metabolism via CYP2C8 in human liver microsomes; assay type: ADME
T3 sequence (P10632 whole entry): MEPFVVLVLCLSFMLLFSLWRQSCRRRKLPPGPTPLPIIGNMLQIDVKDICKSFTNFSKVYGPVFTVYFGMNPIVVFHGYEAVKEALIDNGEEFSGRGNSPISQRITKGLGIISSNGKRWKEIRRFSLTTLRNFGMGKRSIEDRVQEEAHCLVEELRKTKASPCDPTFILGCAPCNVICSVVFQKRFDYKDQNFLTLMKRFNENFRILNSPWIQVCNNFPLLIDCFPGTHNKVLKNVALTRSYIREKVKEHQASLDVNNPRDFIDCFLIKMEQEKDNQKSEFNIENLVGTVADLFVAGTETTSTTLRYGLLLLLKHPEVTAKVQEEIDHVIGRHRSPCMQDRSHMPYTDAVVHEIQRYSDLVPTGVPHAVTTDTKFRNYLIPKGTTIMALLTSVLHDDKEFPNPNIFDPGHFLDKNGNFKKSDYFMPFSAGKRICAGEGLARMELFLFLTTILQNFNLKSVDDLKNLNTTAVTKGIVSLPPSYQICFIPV

Cytochrome P450 3A4 [11] = target: T2, Cytochrome P450 3A4; test: Fraction metabolism via CYP3A4 in human liver microsomes; assay type: ADME
[12] = Fraction metabolism via UGT in human liver microsomes; assay type: ADME
Homo sapiens [13] = species: Homo sapiens; test: Drug metabolism in human patient assessed as fold change in metabolite M2/M4 AUC ratio at 0.25 mg co-treated with atorvastatin relative to atorvastatin non-treated patient; assay type: ADME, organism-based; settings: in vivo
Homo sapiens [14] = species: Homo sapiens; test: Drug metabolism in human patient assessed as fold change in metabolite M2/M4 AUC ratio at 0.25 mg co-treated with telithromycin relative to telithromycin non-treated patient; assay type: ADME, organism-based; settings: in vivo
Homo sapiens [15] = species: Homo sapiens; test: Ratio of AUC in human patient at 0.25 mg to AUC in human patient at 0.25 mg co-treated with gemfibrozil; assay type: ADME, organism-based; settings: in vivo
Homo sapiens [16] = species: Homo sapiens; test: Ratio of AUC in human patient at 0.25 mg to AUC in human patient at 0.25 mg co-treated with gemfibrozil and itraconazole; assay type: ADME, organism-based; settings: in vivo
Homo sapiens [17] = species: Homo sapiens; test: Ratio of AUC in human patient at 0.25 mg to AUC in human patient at 0.25 mg co-treated with atorvastatin; assay type: ADME, organism-based; settings: in vivo
Homo sapiens [18] = species: Homo sapiens; test: Ratio of AUC in human patient at 0.25 mg to AUC in human patient at 0.25 mg co-treated with telithromycin and montelukast; assay type: ADME, organism-based; settings: in vivo
Homo sapiens [19] = species: Homo sapiens; test: Ratio of AUC in human patient at 0.25 mg to AUC in human patient at 0.25 mg co-treated with clarithromycin; assay type: ADME, organism-based; settings: in vivo
Homo sapiens [20] = species: Homo sapiens; test: Drug metabolism in human patient assessed as fold change in metabolite M2/M1 AUC ratio at 0.25 mg co-treated with atorvastatin relative to atorvastatin non-treated patient; assay type: ADME, organism-based; settings: in vivo
[21] = Drug metabolism in human hepatocytes assessed as 2-despiperidyl-2-amino repaglinide formation by LC-MS/MS method; assay type: ADME, cell-based, Hepatocyte
[22] = Drug metabolism in human hepatic S9 fraction assessed as 2-despiperidyl-2-amino repaglinide formation by LC-MS/MS method; assay type: ADME, Liver
Cytochrome P450 3A4 [23] = target: T2, Cytochrome P450 3A4; test: Unbound intrinsic clearance in human recombinant CYP3A4 expressed in insect cells assessed as enzyme-mediated 2-despiperidyl-2-amino repaglinide formation per nanomole of protein at 0.5 to 150 uM by LC-MS/MS method; assay type: ADME
Cytochrome P450 3A5 [24] = target: T1, Cytochrome P450 3A5; test: Unbound intrinsic clearance in human recombinant CYP3A5 expressed in insect cells assessed as enzyme-mediated 2-despiperidyl-2-amino repaglinide formation per nanomole of protein at 0.5 to 150 uM by LC-MS/MS method; assay type: ADME
[25] = Drug metabolism in human hepatic S9 fraction assessed as glucuronide formation measured per mg of protein at 0.5 to 150 uM by LC-MS/MS method; assay type: ADME, Liver; settings: s9, 150 µM
[26] = Drug metabolism in human hepatic S9 fraction assessed as 2-despiperidyl-2-(5-carboxypentylamine) repaglinide formation measured per mg of protein at 0.5 to 150 uM by LC-MS/MS method; assay type: ADME, Liver; settings: s9, 150 µM
[27] = Drug metabolism in human hepatocytes assessed as 2-despiperidyl-2-(5-carboxypentylamine) repaglinide formation by LC-MS/MS method; assay type: ADME, cell-based, Hepatocyte
Liver microsome [28] = test: Drug metabolism in human liver microsomes assessed as 2-despiperidyl-2-(5-carboxypentylamine) repaglinide formation by LC-MS/MS method; assay type: ADME
Liver microsome [29] = test: Unbound intrinsic clearance in human liver microsomes assessed as 2-despiperidyl-2-(5-carboxypentylamine) repaglinide formation measured per mg of protein at 0.5 to 150 uM by LC-MS/MS method; assay type: ADME; in short: as §1
Hepatocyte [30] = test: Drug metabolism in human hepatocytes assessed as 3'-hydroxy repaglinide formation measured per 10^6 cells at 0.5 to 150 uM by LC-MS/MS method; assay type: ADME, cell-based

T1 sequence (P20815 whole entry): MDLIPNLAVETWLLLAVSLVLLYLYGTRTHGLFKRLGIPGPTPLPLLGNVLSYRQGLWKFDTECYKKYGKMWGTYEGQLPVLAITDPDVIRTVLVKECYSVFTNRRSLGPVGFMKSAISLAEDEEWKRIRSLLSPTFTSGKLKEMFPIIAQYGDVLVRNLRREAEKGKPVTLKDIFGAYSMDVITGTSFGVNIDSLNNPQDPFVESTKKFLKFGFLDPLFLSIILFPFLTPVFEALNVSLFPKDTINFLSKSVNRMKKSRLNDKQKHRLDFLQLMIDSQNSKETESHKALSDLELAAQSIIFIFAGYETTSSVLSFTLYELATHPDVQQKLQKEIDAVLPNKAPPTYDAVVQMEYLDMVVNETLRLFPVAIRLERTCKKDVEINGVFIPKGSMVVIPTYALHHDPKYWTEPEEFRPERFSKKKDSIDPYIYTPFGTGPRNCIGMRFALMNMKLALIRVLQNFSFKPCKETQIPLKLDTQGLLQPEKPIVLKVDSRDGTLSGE
T2 sequence (P08684 whole entry): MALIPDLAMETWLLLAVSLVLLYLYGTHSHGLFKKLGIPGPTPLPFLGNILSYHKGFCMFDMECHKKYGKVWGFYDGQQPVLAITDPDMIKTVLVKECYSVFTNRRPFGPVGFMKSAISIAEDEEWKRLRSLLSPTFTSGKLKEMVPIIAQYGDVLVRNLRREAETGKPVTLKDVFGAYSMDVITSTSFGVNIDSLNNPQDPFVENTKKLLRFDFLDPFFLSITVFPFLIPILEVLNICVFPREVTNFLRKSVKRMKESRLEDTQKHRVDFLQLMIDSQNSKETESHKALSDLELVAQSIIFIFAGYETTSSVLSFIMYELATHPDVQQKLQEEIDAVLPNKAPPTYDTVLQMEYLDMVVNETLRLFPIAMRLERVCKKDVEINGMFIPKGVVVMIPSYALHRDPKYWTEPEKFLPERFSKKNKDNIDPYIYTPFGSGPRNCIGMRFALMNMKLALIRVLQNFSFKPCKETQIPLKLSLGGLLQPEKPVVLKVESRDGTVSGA

CCOc1cc(CC(=O)N[C@@H](CC(C)C)c2ccccc2N2CCCCC2)ccc1C(=O)O [REPAGLINIDE]
Vmax (Liver microsome [1]): 130 pmol/min/mg | Vmax [2]: 18 pmol/min/mg | Km [3]: 13 µM | Km (Cytochrome P450 3A5 [4]): ≥ 150 µM | CL free (Liver microsome [5]): 18 µL/min/mg | CL free (Cytochrome P450 3A5 [6]): 0.19 µL/min/nmol | Vmax (Hepatocyte [7]): 5.7 pmol/min/10^6cells | Vmax [8]: 24 pmol/min/mg | Fm [9]: 0.02 | Fm (Cytochrome P450 3A4 [10]): 0.39 | Fm (Cytochrome P450 2C8): 0.63 | Fm (Cytochrome P450 3A4 [11]): 0.2 | Fm [12]: 0.19 | fold change (FC) (Homo sapiens [13]): 0.87 | fold change (FC) (Homo sapiens [14]): 0.8 | Ratio (Homo sapiens [15]): 8.1 | Ratio (Homo sapiens [16]): 19 | Ratio (Homo sapiens [17]): 1.2 | Ratio (Homo sapiens [18]): 1.9 | Ratio (Homo sapiens [19]): 1.4 | fold change (FC) (Homo sapiens [20]): 1.05 | Km [21]: 58 µM | Km [22]: 58 µM | CL free (Cytochrome P450 3A4 [23]): 120 µL/min/nmol | CL free (Cytochrome P450 3A5 [24]): 1.4 µL/min/nmol | Vmax [25]: 46 pmol/min/mg | Vmax [26]: 94 pmol/min/mg | Km [27]: 28 µM | Km (Liver microsome [28]): 24 µM | CL free (Liver microsome [29]): 1.4 µL/min/mg | Vmax (Hepatocyte [30]): 28 pmol/min/10^6cells
